Test results as given in ChEMBL document CHEMBL4270541, “Synthesis and antimicrobial evaluation of amino sugar-based naphthoquinones and isoquinoline-5,8-diones and their halogenated compounds” (Eur J Med Chem, 2018).
In brackets after ≈: the same amount, converted by molar mass. Activity calls are given as the source filed them. No cut-off for these calls is given here.

How the values were obtained:
Proteus mirabilis = test: Antimicrobial activity against Proteus mirabilis INCQS 00095 ATCC 15290 assessed as zone of inhibition at 5 mg/ml after 18 to 24 hrs by disc diffusion method; format: functional; details: read-out: IZ
Staphylococcus aureus [1] = test: Antimicrobial activity against Staphylococcus aureus INCQS 00015 ATCC 25923 at 256 ug/ml after 24 hrs by microdilution assay; format: functional, organism-based
Escherichia coli [2] = test: Bactericidal activity against Escherichia coli INCQS 00033 ATCC 25922 at 256 ug/ml incubated for 24 hrs followed by transfer of microbial suspension to agar plates and measured after 24 hrs post transfer by resazurin dye-based colorimetric analysis; format: functional, organism-based; details: ATCC 25922 INCQS 00033
Outline: (§1)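 For MBC, 10 µL from each clear MIC well was plated on agar and incubated 24 h at 37°C. MBC is the minimum concentration inhibiting 99.9% of growth. […] Triplicate.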

[3] = Hemolytic activity against human erythrocytes assessed as hemolysis at 200 ug/ml after 3 hrs by spectrophotometric analysis relative to control; format: ADME, cell-based, Erythrocyte; details: read-out: Activity
Outline: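 Erythrocytes collected in citrate tubes, washed three times with PBS pH 7.4 by centrifugation and resuspended in PBS. Incubated with compounds at 200 µg/mL for 3 h at 37°C. Released hemoglobin was read in the supernatant at 545 nm against 1% Triton X-100 (complete lysis) and 1% DMSO (negative control). Below 10% hemolysis was taken as hemocompatible. Three independent experiments.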

Staphylococcus aureus [4] = test: Antimicrobial activity against methicillin-resistant Staphylococcus aureus BMB9393 at 256 ug/ml after 24 hrs by microdilution assay; format: functional, organism-based
Enterococcus faecalis = test: Antimicrobial activity against Enterococcus faecalis INCQS 00234 ATCC 29212 assessed as zone of inhibition at 5 mg/ml after 18 to 24 hrs by disc diffusion method; format: functional; details: ATCC 29212 INCQS 00234, read-out: IZ
Staphylococcus aureus [5] = test: Bactericidal activity against methicillin-resistant Staphylococcus aureus BMB9393 at 256 ug/ml incubated for 24 hrs followed by transfer of microbial suspension to agar plates and measured after 24 hrs post transfer by resazurin dye-based colorimetric analysis; format: functional, organism-based
Outline: (§2)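 From MIC wells with no visible growth, 10 µL is transferred to agar plates and incubated 24 h at 37°C. MBC is the minimum concentration inhibiting 99.9% of growth. […] Triplicate.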

Pseudomonas aeruginosa [6] = test: Antimicrobial activity against Pseudomonas aeruginosa INCQS 00099 ATCC 27853 at 256 ug/ml after 24 hrs by microdilution assay; format: functional, organism-based
Klebsiella pneumoniae = test: Antimicrobial activity against Klebsiella pneumoniae INCQS 00083 ATCC 4352 assessed as zone of inhibition at 5 mg/ml after 18 to 24 hrs by disc diffusion method; format: functional; details: read-out: IZ
Pseudomonas aeruginosa [7] = test: Bactericidal activity against Pseudomonas aeruginosa INCQS 00099 ATCC 27853 at 256 ug/ml incubated for 24 hrs followed by transfer of microbial suspension to agar plates and measured after 24 hrs post transfer by resazurin dye-based colorimetric analysis; format: functional, organism-based; outline: as §1
Staphylococcus simulans [8] = test: Bactericidal activity against Staphylococcus simulans INCQS 00254 ATCC 27851 at 256 ug/ml incubated for 24 hrs followed by transfer of microbial suspension to agar plates and measured after 24 hrs post transfer by resazurin dye-based colorimetric analysis; format: functional, organism-based; outline: as §1
[9] = system: Staphylococcus epidermidis; test: Antimicrobial activity against Staphylococcus epidermidis INCQS 00016 ATCC 12228 after 24 hrs by microdilution assay; format: functional; details: ATCC 12228 INCQS 00016, 24 h
Escherichia coli [10] = test: Antimicrobial activity against Escherichia coli INCQS 00033 ATCC 25922 assessed as zone of inhibition at 5 mg/ml after 18 to 24 hrs by disc diffusion method; format: functional; details: ATCC 25922 INCQS 00033, read-out: IZ
Staphylococcus aureus [11] = test: Bactericidal activity against Staphylococcus aureus INCQS 00015 ATCC 25923 at 256 ug/ml incubated for 24 hrs followed by transfer of microbial suspension to agar plates and measured after 24 hrs post transfer by resazurin dye-based colorimetric analysis; format: functional, organism-based; outline: as §1
Pseudomonas aeruginosa [12] = test: Antimicrobial activity against Pseudomonas aeruginosa INCQS 00099 ATCC 27853 assessed as zone of inhibition at 5 mg/ml after 18 to 24 hrs by disc diffusion method; format: functional; details: read-out: IZ
Staphylococcus aureus [13] = test: Antimicrobial activity against Staphylococcus aureus INCQS 00015 ATCC 25923 assessed as zone of inhibition at 5 mg/ml after 18 to 24 hrs by disc diffusion method; format: functional; details: read-out: IZ
[14] = system: Staphylococcus epidermidis; test: Ratio of MBC99.9 to MIC for Staphylococcus epidermidis INCQS 00016 ATCC 12228; format: functional, ATCC 12228 INCQS 00016
Outline: (§3)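 MBC/MIC ratio from the 24 h, 37°C microdilution MIC and the agar-plating MBC (99.9% growth inhibition). A ratio ≤2 was classed as bactericidal and ≥4 as bacteriostatic.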

Staphylococcus simulans [15] = test: Antimicrobial activity against Staphylococcus simulans INCQS 00254 ATCC 27851 at 256 ug/ml after 24 hrs by microdilution assay; format: functional, organism-based
Escherichia coli [16] = test: Antimicrobial activity against Escherichia coli INCQS 00033 ATCC 25922 at 256 ug/ml after 24 hrs by microdilution assay; format: functional, organism-based; details: ATCC 25922 INCQS 00033
[17] = system: Staphylococcus epidermidis; test: Antimicrobial activity against Staphylococcus epidermidis INCQS 00016 ATCC 12228 assessed as zone of inhibition at 5 mg/ml after 18 to 24 hrs by disc diffusion method; format: functional; details: ATCC 12228 INCQS 00016, read-out: IZ
Staphylococcus aureus [18] = test: Antimicrobial activity against methicillin-resistant Staphylococcus aureus BMB9393 assessed as zone of inhibition at 5 mg/ml after 18 to 24 hrs by disc diffusion method; format: functional; details: read-out: IZ
[19] = system: Staphylococcus epidermidis; test: Bactericidal activity against Staphylococcus epidermidis INCQS 00016 ATCC 12228 incubated for 24 hrs followed by transfer of microbial suspension to agar plates and measured after 24 hrs post transfer by resazurin dye-based colorimetric analysis; format: functional; details: ATCC 12228 INCQS 00016, 24 h, read-out: MBC99.9; outline: as §1
Staphylococcus simulans [20] = test: Antimicrobial activity against Staphylococcus simulans INCQS 00254 ATCC 27851 assessed as zone of inhibition at 5 mg/ml after 18 to 24 hrs by disc diffusion method; format: functional; details: read-out: IZ
Staphylococcus simulans [21] = test: Antimicrobial activity against Staphylococcus simulans INCQS 00254 ATCC 27851 after 24 hrs by microdilution assay; format: functional; details: INCQS 00254 ATCC 27851, 24 h
Staphylococcus aureus [22] = test: Bactericidal activity against Staphylococcus aureus INCQS 00015 ATCC 25923 incubated for 24 hrs followed by transfer of microbial suspension to agar plates and measured after 24 hrs post transfer by resazurin dye-based colorimetric analysis; format: functional; details: INCQS 00015 ATCC 25923, 24 h, read-out: MBC99.9; outline: as §2
Staphylococcus aureus [23] = test: Ratio of MBC99.9 to MIC for Staphylococcus aureus INCQS 00015 ATCC 25923; format: functional; outline: as §3
Staphylococcus simulans [24] = test: Ratio of MBC99.9 to MIC for Staphylococcus simulans INCQS 00254 ATCC 27851; format: functional; outline: as §3
Staphylococcus aureus [25] = test: Antimicrobial activity against Staphylococcus aureus INCQS 00015 ATCC 25923 after 24 hrs by microdilution assay; format: functional; details: INCQS 00015 ATCC 25923, 24 h
Staphylococcus simulans [26] = test: Bactericidal activity against Staphylococcus simulans INCQS 00254 ATCC 27851 incubated for 24 hrs followed by transfer of microbial suspension to agar plates and measured after 24 hrs post transfer by resazurin dye-based colorimetric analysis; format: functional; details: INCQS 00254 ATCC 27851, 24 h, read-out: MBC99.9; outline: as §1

SMILES | zone of inhibition at 5000 µg/mL (Proteus mirabilis) | Activity (Staphylococcus aureus [1]) | Activity (Escherichia coli [2]) | hemolysis at 3 h, 200 ug/ml [3] | Activity (Staphylococcus aureus [4]) | zone of inhibition at 5000 µg/mL (Enterococcus faecalis) | Activity (Staphylococcus aureus [5]) | Activity (Pseudomonas aeruginosa [6]) | zone of inhibition at 5000 µg/mL (Klebsiella pneumoniae) | Activity (Pseudomonas aeruginosa [7]) | MIC [9] | zone of inhibition at 5000 µg/mL (Escherichia coli [10]) | zone of inhibition at 5000 µg/mL (Pseudomonas aeruginosa [12]) | zone of inhibition at 5000 µg/mL (Staphylococcus aureus [13]) | Ratio [14] | Activity (Escherichia coli [16]) | zone of inhibition at 5000 µg/mL [17] | zone of inhibition at 5000 µg/mL (Staphylococcus aureus [18]) | MBC [19] | zone of inhibition at 5000 µg/mL (Staphylococcus simulans [20]) | also measured
COC(=O)c1c(C)nc(C)c2c1C(=O)C(Br)=C(NC[C@H]1O[C@@H]3OC(C)(C)O[C@@H]3[C@H]1O)C2=O | 0 mm | inactive | inactive | < 10% | inactive | 0 mm | inactive | inactive | 0 mm | inactive | 64 µg/mL (≈ 125 µM) | 0 mm | 0 mm | 0 mm | 1 | inactive | 7 mm | 0 mm | 64 µg/mL (≈ 125 µM) | 0 mm | Activity (Staphylococcus simulans [8]): inactive; Activity (Staphylococcus aureus [11]): inactive; Activity (Staphylococcus simulans [15]): inactive
COC(=O)c1c(C)nc(C)c2c1C(=O)C=C(NC[C@H]1O[C@@H]3OC(C)(C)O[C@@H]3[C@H]3OC(C)(C)O[C@H]31)C2=O | 0 mm | inactive | inactive | < 10% | inactive | 0 mm | inactive | inactive | 0 mm | inactive | 256 µg/mL (≈ 509 µM) | 0 mm | 0 mm | 0 mm | 1 | inactive | 9 mm | 0 mm | 256 µg/mL (≈ 509 µM) | 0 mm | Activity (Staphylococcus simulans [8]): inactive; Activity (Staphylococcus aureus [11]): inactive; Activity (Staphylococcus simulans [15]): inactive
COC(=O)c1c(C)nc(C)c2c1C(=O)C(Cl)=C(NC[C@H]1O[C@@H]3OC(C)(C)O[C@@H]3[C@H]1O)C2=O | 0 mm | inactive | inactive | 10.1 to 14.4% | inactive | 0 mm | inactive | inactive | 0 mm | inactive | 32 µg/mL (≈ 68.5 µM) | 0 mm | 0 mm | 0 mm | 1 | inactive | 8 mm | 0 mm | 32 µg/mL (≈ 68.5 µM) | 0 mm | Activity (Staphylococcus simulans [8]): inactive; Activity (Staphylococcus aureus [11]): inactive; Activity (Staphylococcus simulans [15]): inactive
COC(=O)c1c(C)nc(C)c2c1C(=O)C=C(NC[C@H]1O[C@@H]3OC(C)(C)O[C@@H]3[C@H]1O)C2=O | 0 mm | inactive | inactive | < 10% | inactive | 0 mm | inactive | inactive | 0 mm | inactive | 256 µg/mL (≈ 592 µM) | 0 mm | 0 mm | 0 mm | 1 | inactive | 10 mm | 0 mm | 256 µg/mL (≈ 592 µM) | 0 mm | Activity (Staphylococcus simulans [8]): inactive; Activity (Staphylococcus aureus [11]): inactive; Activity (Staphylococcus simulans [15]): inactive
CN[C@H](CC(C)C)C(=O)N[C@H]1C(=O)N[C@@H](CC(N)=O)C(=O)N[C@H]2C(=O)N[C@H]3C(=O)N[C@H](C(=O)N[C@H](C(=O)O)c4cc(O)cc(O)c4-c4cc3ccc4O)[C@H](O)c3ccc(c(Cl)c3)Oc3cc2cc(c3O[C@@H]2O[C@H](CO)[C@@H](O)[C@H](O)[C@H]2O[C@H]2C[C@](C)(N)[C@H](O)[C@H](C)O2)Oc2ccc(cc2Cl)[C@H]1O [VANCOMYCIN] |  |  |  |  |  | 16 mm |  |  |  |  |  |  |  | 16 mm |  |  | 15 mm | 14 mm |  | 16 mm | MIC (Staphylococcus simulans [21]): 2 µg/mL (≈ 1.38 µM)
COC(=O)c1c(C)nc(C)c2c1C(=O)C(Cl)=C(N)C2=O | 0 mm |  | inactive | 10.1 to 14.4% | inactive | 0 mm | inactive | inactive | 0 mm | inactive | 32 µg/mL (≈ 109 µM) | 0 mm | 0 mm | 15 mm | 1 | inactive | 18 mm | 12 mm | 32 µg/mL (≈ 109 µM) | 16 mm | MBC (Staphylococcus aureus [22]): 64 µg/mL (≈ 217 µM); MIC (Staphylococcus simulans [21]): 32 µg/mL (≈ 109 µM); Ratio (Staphylococcus aureus [23]): 1; Ratio (Staphylococcus simulans [24]): 1; MIC (Staphylococcus aureus [25]): 64 µg/mL (≈ 217 µM); MBC (Staphylococcus simulans [26]): 32 µg/mL (≈ 109 µM)
